{"source": "ChEMBL document CHEMBL1926676", "about": "“Antimalarial β-carboline and indolactam alkaloids from Marinactinospora thermotolerans, a deep sea isolate” (J Nat Prod, 2011)", "key": {"Plasmodium falciparum [1]": {"system": "Plasmodium falciparum", "assay": "Antiplasmodial activity against drug-sensitive Plasmodium falciparum 3D7 assessed as parasitaemia after 72 hrs using SYBR Green 1 staining by fluorescence method", "type": "functional, organism-based", "conditions": "3D7, 72 h", "how_it_was_run": "(§1)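 Blood-stage P. falciparum cultures at 0.2% parasitemia, 2% hematocrit, given serially diluted compound in quadruplicate; 72 h at 37 °C. Lysis buffer with SYBR Green I (0.2 μL/mL) added, 1 h in dark, then relative fluorescence read. IC50 by nonlinear regression of logistic dose-response curves.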"}, "Plasmodium falciparum [2]": {"system": "Plasmodium falciparum", "assay": "Antiplasmodial activity against multidrug-resistant Plasmodium falciparum Dd2 assessed as parasitaemia after 72 hrs using SYBR Green 1 staining by fluorescence method", "type": "functional, organism-based", "conditions": "Dd2, 72 h", "how_it_was_run": "as §1"}, "MCF7": {"system": "MCF7", "assay": "Cytotoxicity against human MCF7 cells after 48 hrs by MTT assay", "type": "functional, cell-based", "conditions": "MCF7, 48 h", "how_it_was_run": "(§2)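 Cells grown in RPMI-1640 with 10% FBS, 37 °C, 5% CO2. Seeded at 2 × 10^3 cells per well and left 12 h. Compounds added in DMSO at various concentrations for 48 h. MTT (1 mg/mL in PBS) then added for 4 h at 37 °C. Formazan dissolved in DMSO and absorbance read.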"}, "SW1990": {"system": "SW1990", "assay": "Cytotoxicity against human SW1990 cells after 48 hrs by MTT assay", "type": "functional, cell-based", "conditions": "SW1990, 48 h", "how_it_was_run": "as §2"}, "SMMC-7721": {"system": "SMMC-7721", "assay": "Cytotoxicity against human SMMC7721 cells after 48 hrs by MTT assay", "type": "functional, cell-based", "conditions": "SMMC-7721, 48 h", "how_it_was_run": "as §2"}, "NCI-H460": {"system": "NCI-H460", "assay": "Cytotoxicity against human NCI-H460 cells after 48 hrs by MTT assay", "type": "functional, cell-based", "conditions": "NCI-H460, 48 h", "how_it_was_run": "as §2"}, "A549": {"system": "A549", "assay": "Cytotoxicity against human A549 cells after 48 hrs by MTT assay", "type": "functional, cell-based", "conditions": "A549, 48 h", "how_it_was_run": "as §2"}, "HeLa": {"system": "HeLa", "assay": "Cytotoxicity against human HeLa cells after 48 hrs by MTT assay", "type": "functional, cell-based", "how_it_was_run": "as §2"}, "DU-145": {"system": "DU-145", "assay": "Cytotoxicity against human DU145 cells after 48 hrs by MTT assay", "type": "functional, cell-based", "conditions": "DU-145, 48 h", "how_it_was_run": "as §2"}, "MDA-MB-231": {"system": "MDA-MB-231", "assay": "Cytotoxicity against human MDA-MB-231 cells after 48 hrs by MTT assay", "type": "functional, cell-based", "conditions": "MDA-MB-231, 48 h", "how_it_was_run": "as §2"}}}
{"compound": "COc1ccc(CCNC(=O)c2cc3c([nH]c4ccccc43)c(C(C)=O)n2)cc1", "note": "[MARINACARBOLINE A]", "values": [{"measurement": "IC50", "setting": "Plasmodium falciparum [1]", "result": 36, "unit": "µM"}, {"measurement": "IC50", "setting": "Plasmodium falciparum [2]", "result": 1.92, "unit": "µM"}, {"measurement": "IC50", "setting": "MCF7", "result": "> 50", "unit": "µM"}, {"measurement": "IC50", "setting": "SW1990", "result": "> 50", "unit": "µM"}, {"measurement": "IC50", "setting": "SMMC-7721", "result": "> 50", "unit": "µM"}, {"measurement": "IC50", "setting": "NCI-H460", "result": "> 50", "unit": "µM"}, {"measurement": "IC50", "setting": "A549", "result": "> 50", "unit": "µM"}, {"measurement": "IC50", "setting": "HeLa", "result": "> 50", "unit": "µM"}, {"measurement": "IC50", "setting": "DU-145", "result": "> 50", "unit": "µM"}, {"measurement": "IC50", "setting": "MDA-MB-231", "result": "> 50", "unit": "µM"}]}
{"compound": "CC(=O)c1nc(C(=O)NCCc2ccc(O)cc2)cc2c1[nH]c1ccccc12", "values": [{"measurement": "IC50", "setting": "Plasmodium falciparum [1]", "result": 16.6, "unit": "µM"}, {"measurement": "IC50", "setting": "Plasmodium falciparum [2]", "result": 15.6, "unit": "µM"}, {"measurement": "IC50", "setting": "MCF7", "result": "> 50", "unit": "µM"}, {"measurement": "IC50", "setting": "SW1990", "result": "> 50", "unit": "µM"}, {"measurement": "IC50", "setting": "SMMC-7721", "result": "> 50", "unit": "µM"}, {"measurement": "IC50", "setting": "NCI-H460", "result": "> 50", "unit": "µM"}, {"measurement": "IC50", "setting": "A549", "result": "> 50", "unit": "µM"}, {"measurement": "IC50", "setting": "HeLa", "result": "> 50", "unit": "µM"}, {"measurement": "IC50", "setting": "DU-145", "result": "> 50", "unit": "µM"}, {"measurement": "IC50", "setting": "MDA-MB-231", "result": "> 50", "unit": "µM"}]}
{"compound": "C=CC(C)(C)c1ccc2c3c(c[nH]c13)C[C@@H](CO)NC(=O)[C@H]([C@@H](C)CC)N2", "values": [{"measurement": "IC50", "setting": "Plasmodium falciparum [1]", "result": 20.8, "unit": "µM"}, {"measurement": "IC50", "setting": "Plasmodium falciparum [2]", "result": 18.7, "unit": "µM"}, {"measurement": "IC50", "setting": "MCF7", "result": "> 50", "unit": "µM"}, {"measurement": "IC50", "setting": "SW1990", "result": "> 50", "unit": "µM"}, {"measurement": "IC50", "setting": "SMMC-7721", "result": "> 50", "unit": "µM"}, {"measurement": "IC50", "setting": "NCI-H460", "result": "> 50", "unit": "µM"}, {"measurement": "IC50", "setting": "A549", "result": "> 50", "unit": "µM"}, {"measurement": "IC50", "setting": "HeLa", "result": "> 50", "unit": "µM"}, {"measurement": "IC50", "setting": "DU-145", "result": "> 50", "unit": "µM"}, {"measurement": "IC50", "setting": "MDA-MB-231", "result": "> 50", "unit": "µM"}]}
{"compound": "CC(=O)c1nc(C(=O)NCCc2ccccc2)cc2c1[nH]c1ccccc12", "values": [{"measurement": "IC50", "setting": "Plasmodium falciparum [1]", "result": 3.09, "unit": "µM"}, {"measurement": "IC50", "setting": "Plasmodium falciparum [2]", "result": 3.38, "unit": "µM"}, {"measurement": "IC50", "setting": "MCF7", "result": "> 50", "unit": "µM"}, {"measurement": "IC50", "setting": "SW1990", "result": "> 50", "unit": "µM"}, {"measurement": "IC50", "setting": "SMMC-7721", "result": "> 50", "unit": "µM"}, {"measurement": "IC50", "setting": "NCI-H460", "result": "> 50", "unit": "µM"}, {"measurement": "IC50", "setting": "A549", "result": "> 50", "unit": "µM"}, {"measurement": "IC50", "setting": "HeLa", "result": "> 50", "unit": "µM"}, {"measurement": "IC50", "setting": "DU-145", "result": "> 50", "unit": "µM"}, {"measurement": "IC50", "setting": "MDA-MB-231", "result": "> 50", "unit": "µM"}]}
{"compound": "CC(=O)c1nc(C(=O)NCCc2c[nH]c3ccccc23)cc2c1[nH]c1ccccc12", "note": "[MARINACARBOLINE D]", "values": [{"measurement": "IC50", "setting": "Plasmodium falciparum [1]", "result": 5.39, "unit": "µM"}, {"measurement": "IC50", "setting": "Plasmodium falciparum [2]", "result": 3.59, "unit": "µM"}, {"measurement": "IC50", "setting": "MCF7", "result": "> 50", "unit": "µM"}, {"measurement": "IC50", "setting": "SW1990", "result": "> 50", "unit": "µM"}, {"measurement": "IC50", "setting": "SMMC-7721", "result": "> 50", "unit": "µM"}, {"measurement": "IC50", "setting": "NCI-H460", "result": "> 50", "unit": "µM"}, {"measurement": "IC50", "setting": "A549", "result": "> 50", "unit": "µM"}, {"measurement": "IC50", "setting": "HeLa", "result": "> 50", "unit": "µM"}, {"measurement": "IC50", "setting": "DU-145", "result": "> 50", "unit": "µM"}, {"measurement": "IC50", "setting": "MDA-MB-231", "result": "> 50", "unit": "µM"}]}
{"compound": "C=CC(C)(C)c1ccc2c3c(c[nH]c13)C[C@@H](CO[C@@H]1O[C@@H](CO)[C@H](O)[C@@H](O)[C@@H]1O)NC(=O)[C@H]([C@@H](C)CC)N2C", "values": [{"measurement": "IC50", "setting": "Plasmodium falciparum [1]", "result": 10.4, "unit": "µM"}, {"measurement": "IC50", "setting": "Plasmodium falciparum [2]", "result": 5.03, "unit": "µM"}, {"measurement": "IC50", "setting": "MCF7", "result": "> 50", "unit": "µM"}, {"measurement": "IC50", "setting": "SW1990", "result": "> 50", "unit": "µM"}, {"measurement": "IC50", "setting": "SMMC-7721", "result": "> 50", "unit": "µM"}, {"measurement": "IC50", "setting": "NCI-H460", "result": "> 50", "unit": "µM"}, {"measurement": "IC50", "setting": "A549", "result": "> 50", "unit": "µM"}, {"measurement": "IC50", "setting": "HeLa", "result": "> 50", "unit": "µM"}, {"measurement": "IC50", "setting": "DU-145", "result": "> 50", "unit": "µM"}, {"measurement": "IC50", "setting": "MDA-MB-231", "result": "> 50", "unit": "µM"}]}
{"compound": "C=CC(C)(C)c1ccc2c3c(c[nH]c13)C[C@@H](CO)NC(=O)[C@H](C(C)C)N2C", "note": "[PENDOLMYCIN]", "values": [{"measurement": "IC50", "setting": "MCF7", "result": "> 50", "unit": "µM"}, {"measurement": "IC50", "setting": "SW1990", "result": "> 50", "unit": "µM"}, {"measurement": "IC50", "setting": "SMMC-7721", "result": "> 50", "unit": "µM"}, {"measurement": "IC50", "setting": "NCI-H460", "result": "> 50", "unit": "µM"}, {"measurement": "IC50", "setting": "A549", "result": "> 50", "unit": "µM"}, {"measurement": "IC50", "setting": "HeLa", "result": "> 50", "unit": "µM"}, {"measurement": "IC50", "setting": "DU-145", "result": "> 50", "unit": "µM"}, {"measurement": "IC50", "setting": "MDA-MB-231", "result": "> 50", "unit": "µM"}]}
{"compound": "CC(=O)c1nccc2c1[nH]c1ccccc12", "values": [{"measurement": "IC50", "setting": "MCF7", "result": "> 50", "unit": "µM"}, {"measurement": "IC50", "setting": "SW1990", "result": "> 50", "unit": "µM"}, {"measurement": "IC50", "setting": "SMMC-7721", "result": "> 50", "unit": "µM"}, {"measurement": "IC50", "setting": "NCI-H460", "result": "> 50", "unit": "µM"}, {"measurement": "IC50", "setting": "A549", "result": "> 50", "unit": "µM"}, {"measurement": "IC50", "setting": "HeLa", "result": "> 50", "unit": "µM"}, {"measurement": "IC50", "setting": "DU-145", "result": "> 50", "unit": "µM"}, {"measurement": "IC50", "setting": "MDA-MB-231", "result": "> 50", "unit": "µM"}]}
{"compound": "C=CC(C)(C)c1ccc2c3c(c[nH]c13)C[C@@H](CO)NC(=O)[C@H]([C@@H](C)CC)N2C", "note": "[METHYLPENDOLMYCIN]", "values": [{"measurement": "IC50", "setting": "MCF7", "result": "> 50", "unit": "µM"}, {"measurement": "IC50", "setting": "SW1990", "result": "> 50", "unit": "µM"}, {"measurement": "IC50", "setting": "SMMC-7721", "result": "> 50", "unit": "µM"}, {"measurement": "IC50", "setting": "NCI-H460", "result": "> 50", "unit": "µM"}, {"measurement": "IC50", "setting": "A549", "result": "> 50", "unit": "µM"}, {"measurement": "IC50", "setting": "HeLa", "result": "> 50", "unit": "µM"}, {"measurement": "IC50", "setting": "DU-145", "result": "> 50", "unit": "µM"}, {"measurement": "IC50", "setting": "MDA-MB-231", "result": "> 50", "unit": "µM"}]}
